Measured values reported in ChEMBL document CHEMBL3588766 (Bioorg Med Chem, 2015).
Values after ≈ are worked out from the molar mass of the structure shown. Values belong to the compound of their own block, whether it stands above or below them. Active and inactive are the calls of the source. The rule behind the calls is not given here.

Experiments:
Bile acid receptor [1] = biological target: T1, Bile acid receptor (Homo sapiens, UniProt Q96RI1); assay: Agonist activity at human full length FXR expressed in HeLa cells cotransfected with pSG5-human RXR after 24 hrs by Dual-Glo luciferase reporter gene assay; format: cell-based
T1 sequence (Q96RI1 whole entry): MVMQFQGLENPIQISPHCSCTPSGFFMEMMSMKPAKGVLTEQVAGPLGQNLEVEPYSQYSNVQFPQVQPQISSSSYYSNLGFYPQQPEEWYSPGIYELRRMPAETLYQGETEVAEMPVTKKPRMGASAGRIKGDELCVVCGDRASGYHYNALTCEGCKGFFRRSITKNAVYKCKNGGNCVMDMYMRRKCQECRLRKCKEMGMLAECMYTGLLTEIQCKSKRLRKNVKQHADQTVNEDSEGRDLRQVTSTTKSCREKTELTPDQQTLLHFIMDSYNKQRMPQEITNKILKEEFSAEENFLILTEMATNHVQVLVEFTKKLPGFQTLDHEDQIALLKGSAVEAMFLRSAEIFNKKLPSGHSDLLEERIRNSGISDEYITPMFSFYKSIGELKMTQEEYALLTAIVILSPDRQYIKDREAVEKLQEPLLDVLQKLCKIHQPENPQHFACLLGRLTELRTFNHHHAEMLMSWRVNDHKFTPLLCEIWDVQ

[2] = Solubility of the compound in 1% aqueous DMSO solution by HPLC analysis; format: physicochemical
[3] = Metabolic stability in Sprague-Dawley rat liver microsomes assessed as compound remaining at 10 uM by HPLC analysis; format: ADME; conditions: read-out: Stability
Summary of the method: (§1)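 Compound at 10 µM final, preincubated 5 min at 37 °C in 0.1 M phosphate buffer pH 7.4 with NADPH-regenerating system, then Sprague–Dawley rat liver microsomes added. Stopped with ice-cold methanol at 0, 15, 30, 60 min. Remaining parent quantified by phenyl-column HPLC (UV 330/254 nm) against an external calibration. Controls run without NADPH and with heat-inactivated microsomes.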

[4] = Metabolic stability in Sprague-Dawley rat liver microsomes assessed as compound remaining at 10 uM after 15 mins by HPLC analysis; format: ADME; conditions: read-out: Stability; summary of the method: as §1
[5] = Metabolic stability in Sprague-Dawley rat liver microsomes assessed as compound remaining at 10 uM after 30 mins by HPLC analysis; format: ADME; conditions: read-out: Stability; summary of the method: as §1
[6] = Metabolic stability in Sprague-Dawley rat liver microsomes assessed as compound remaining at 10 uM after 60 mins by HPLC analysis; format: ADME; conditions: read-out: Stability; summary of the method: as §1
HepG2 [7] = assay: Cytotoxicity against human HepG2 cells at 5 uM after 48 hrs by LDH assay (reference value: 0%); format: cell-based; conditions: hepg2, 48 h
Summary of the method: (§2)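 HepG2 at 3*10⁴ cells/well, moved to 1% charcoal-stripped FCS medium after 24 h, then compound for 48 h. Triton X-100 (2%) added 2 h before reading as 100% lysis control; untreated = 0%. Supernatant mixed with LDH substrate for 20 min, absorbance 490 nm against 690 nm reference. Triplicates, ≥4 independent repeats.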

HepG2 [8] = assay: Cytotoxicity against human HepG2 cells at 10 uM after 48 hrs by LDH assay (reference value: 0%); format: cell-based; conditions: hepg2, 48 h; summary of the method: as §2
HepG2 [9] = assay: Cytotoxicity against human HepG2 cells at 50 uM after 48 hrs by LDH assay (reference value: 0%); format: cell-based; conditions: hepg2, 48 h; summary of the method: as §2
[10] = Cytotoxicity against human HepG2 cells assessed as cell proliferation at 5 uM after 48 hrs by WST-1 assay (Rvb =100%); format: cell-based; conditions: read-out: Activity
Summary of the method: (§3)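 HepG2 seeded at 3*10⁴ cells/well in 10% FCS DMEM; after 24 h switched to 1% charcoal-stripped FCS and exposed to compound for 48 h. Revlotron 100 µM as positive control; Zileuton 100 µM and DMEM/1% DMSO as negative controls. WST reagent for 45 min, absorbance 450/620 nm, untreated set to 100%. Triplicates, ≥4 repeats.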

[11] = Cytotoxicity against human HepG2 cells assessed as cell proliferation at 10 uM after 48 hrs by WST-1 assay (Rvb =100%); format: cell-based; conditions: read-out: Activity; summary of the method: as §3
[12] = Cytotoxicity against human HepG2 cells assessed as cell proliferation at 50 uM after 48 hrs by WST-1 assay (Rvb =100%); format: cell-based; conditions: read-out: Activity; summary of the method: as §3
[13] = biological target: T2, Bile acid receptor (Homo sapiens) (UniProt Q96RI1); assay: Partial agonist activity at FXR in human HepG2 cells assessed as induction of BSEP gene expression at 0.1 uM after 24 hrs by qRT-PCR analysis (reference value: 100%); format: cell-based
T2 sequence (whole entry): T1 sequence (Q96RI1 whole entry)
Summary of the method: (§4)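 HepG2 (BSEP, SHP, OSTα) or HT-29 (IBABP) cells seeded at 2*10⁶/well, moved to MEM with 1% charcoal-stripped FCS for 24 h, then treated 24 h with 0.1 µM compound in 0.1% DMSO; CDCA 50 µM as reference. Total RNA extracted; qRT-PCR in duplicate, ≥4 independent experiments, comparative ΔΔCt quantification.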

[14] = biological target: T2, Bile acid receptor (Homo sapiens); assay: Partial agonist activity at FXR in human HepG2 cells assessed as induction of SHP gene expression at 0.1 uM after 24 hrs by qRT-PCR analysis (reference value: 100%); format: cell-based; summary of the method: as §4
[15] = biological target: T2, Bile acid receptor (Homo sapiens); assay: Partial agonist activity at FXR in human HepG2 cells assessed as induction of OST-alpha gene expression at 0.1 uM after 24 hrs by qRT-PCR analysis (reference value: 100%); format: cell-based; summary of the method: as §4
[16] = biological target: T2, Bile acid receptor (Homo sapiens); assay: Partial agonist activity at FXR in human HT-29 cells assessed as induction of IBABP gene expression at 0.1 uM after 24 hrs by qRT-PCR analysis (reference value: 100%); format: cell-based; summary of the method: as §4
[17] = Solubility of the compound in 1% aqueous DMSO solution measured after 4 hrs by HPLC analysis; format: physicochemical
[18] = biological target: T2, Bile acid receptor (Homo sapiens); assay: Agonist activity at human full length FXR expressed in HeLa cells cotransfected with pSG5-human RXR at 30 uM after 24 hrs by Dual-Glo luciferase reporter gene assay; format: cell-based
Summary of the method: (§5)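 HeLa cells, seeded 8,000/well 24 h ahead, calcium phosphate transfected with pcDNA3-hFXR (CMV), pSG5-hRXR, BSEP-promoter firefly luciferase and pRL-SV40 renilla control. Medium at 0.5% charcoal-stripped FCS; compound in 0.1% DMSO for 24 h. Dual-Glo firefly/renilla ratio, expressed relative to 3 µM GW4064. Triplicate wells, ≥3 independent runs.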

[19] = biological target: T2, Bile acid receptor (Homo sapiens); assay: Antagonist activity at human full length FXR expressed in HeLa cells cotransfected with pSG5-human RXR at 30 uM after 24 hrs by Dual-Glo luciferase reporter gene assay; format: cell-based
[20] = biological target: T2, Bile acid receptor (Homo sapiens); assay: Agonist activity at human full length FXR expressed in HeLa cells cotransfected with pSG5-human RXR at 10 uM after 24 hrs by Dual-Glo luciferase reporter gene assay; format: cell-based; summary of the method: as §5
[21] = biological target: T2, Bile acid receptor (Homo sapiens); assay: Antagonist activity at human full length FXR expressed in HeLa cells cotransfected with pSG5-human RXR at 10 uM after 24 hrs by Dual-Glo luciferase reporter gene assay; format: cell-based
[22] = biological target: T2, Bile acid receptor (Homo sapiens); assay: Agonist activity at human full length FXR expressed in HeLa cells cotransfected with pSG5-human RXR at 50 uM after 24 hrs by Dual-Glo luciferase reporter gene assay; format: cell-based; summary of the method: as §5
Bile acid receptor [23] = biological target: T1, Bile acid receptor; assay: Antagonist activity at human full length FXR expressed in HeLa cells cotransfected with pSG5-human RXR after 24 hrs by Dual-Glo luciferase reporter gene assay; format: cell-based

Structure (SMILES): Cc1ccccc1-c1noc(-c2cccc(C(=O)O)c2)n1
EC50 (Bile acid receptor [1]): 7.2 nM
solubility [2]: 33 µg/mL (≈ 118 µM)
remaining at 10 µM [3]: 99.4%
remaining at 0.25 h, 10 µM [4]: 84.6%
remaining at 0.5 h, 10 µM [5]: 71.3%
remaining at 1 h, 10 µM [6]: 53.9%
Activity (HepG2 [7]): 0%
Activity (HepG2 [8]): 0%
Activity (HepG2 [9]): 15%
viability at 48 h, 5 µM [10]: 109%
viability at 48 h, 10 µM [11]: 87%
viability at 48 h, 50 µM [12]: 86%
Activity [13]: 395%
Activity [14]: 515%
Activity [15]: 339%
Activity [16]: 295%

Structure (SMILES): Cc1ccc(-c2noc(-c3ccc(Cl)cc3)n2)cc1
EC50 (Bile acid receptor [1]): 410 nM

Structure (SMILES): CCN(CC)c1ccc2cc(-c3nc(-c4ccccc4)no3)c(=O)oc2c1
EC50 (Bile acid receptor [1]): 460 nM
solubility [2]: 10.1 µg/mL (≈ 27.9 µM)
solubility at 4 h [17]: 9.98 µg/mL (≈ 27.6 µM)

Structure (SMILES): c1ccc(-c2noc(-c3ccccc3)n2)cc1
EC50 (Bile acid receptor [1]): 530 nM

Structure (SMILES): COc1ccc(-c2sc(-c3ccc(C)cc3)nc2O)cc1
Activity [18]: inactive
inhibition [19]: inactive

Structure (SMILES): Cc1ccccc1-c1noc(-c2ccc(C(=O)O)cc2)n1
EC50 (Bile acid receptor [1]): 220 nM

Structure (SMILES): CC(C)c1nc(-c2ccccc2)no1
Activity [22]: 12.3%

Structure (SMILES): COc1ccc(-c2nc(-c3cccc(C(F)(F)F)c3)no2)cc1
EC50 (Bile acid receptor [1]): 2900 nM

The remaining lines, values ahead:

EC50 (Bile acid receptor [1]): 350 nM
Structure (SMILES): Brc1ccc(-c2nc(-c3ccccc3)no2)cc1

EC50 (Bile acid receptor [1]): 120 nM
Structure (SMILES): COc1ccc(-c2nc(-c3ccccc3C)no2)cc1

Activity [20]: inactive
inhibition [21]: inactive
Structure (SMILES): Oc1ccc(-c2nc(-c3ccccc3)no2)cc1

IC50 (Bile acid receptor [23]): 16400 nM
Structure (SMILES): COc1ccc(-c2nc(-c3ccccc3)no2)cc1
